ChEMBL document CHEMBL4689842, “EUbOPEN Chemogenomics Library wave 1” (2021)

Test system: Fibroblast
Assay: Multiplex assay against human fibroblast
Format: toxicity, cell-based
Method in brief: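 Phenotypes for tubulin, mitochondrial mass and membrane permeability are expressed as per cents of healthy-nucleus cells. Cells were stained live at seeding with Hoechst33342, BioTracker Green Microtubule Cytoskeleton Dye, MitoTracker Red and Annexin V Alexa Fluor 680, then imaged after compound addition on a CQ1 microscope at 37°C and 5% CO2. Machine-learning gating in CellPathfinder separated Hoechst high-intensity objects from normal cells, divided normal cells by nuclear state (healthy, pyknosed, fragmented) and divided pyknosed cells into mitotic or apoptotic.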

[1] = 12 h, 1 µM, compound concentration 1 uM, replicate 1
[2] = 12 h, 1 µM, compound concentration 1 uM, replicate 2
[3] = 12 h, 10 µM, compound concentration 10 uM, replicate 1
[4] = 12 h, 10 µM, compound concentration 10 uM, replicate 2
[5] = 24 h, 1 µM, compound concentration 1 uM, replicate 1
[6] = 24 h, 1 µM, compound concentration 1 uM, replicate 2
[7] = 24 h, 10 µM, compound concentration 10 uM, replicate 1
[8] = 24 h, 10 µM, compound concentration 10 uM, replicate 2
[9] = 48 h, 1 µM, compound concentration 1 uM, replicate 1
[10] = 48 h, 1 µM, compound concentration 1 uM, replicate 2
[11] = 48 h, 10 µM, compound concentration 10 uM, replicate 1
[12] = 48 h, 10 µM, compound concentration 10 uM, replicate 2

SMILES: NC(=O)c1cccc(-c2cc(Nc3ccc(OC(F)(F)F)cc3)ncn2)c1
- Population Apoptotic (%) [1]: 80%
- Population Fragmented Nuclei (%) [1]: 30%
- Population Healthy Nuclei (%) [1]: 53%
- Population Hoechst High Intensity Objects (%) [1]: 10%
- Population Membrane Permeable-Phenotype (%) [1]: 5%
- Population Mitochondria Different-Phenotype (%) [1]: 6%
- Population Mitotic Cells (%) [1]: 20%
- Population Normal (%) [1]: 89%
- Population Pyknosed Nuclei (%) [1]: 16%
- Population Tubulin-Different-Phenotype (%) [1]: 5%
- Total Cell Count [1]: 205
- Population Apoptotic (%) [2]: 20%
- Population Fragmented Nuclei (%) [2]: 42%
- Population Healthy Nuclei (%) [2]: 48%
- Population Hoechst High Intensity Objects (%) [2]: 39%
- Population Membrane Permeable-Phenotype (%) [2]: 11%
- Population Mitochondria Different-Phenotype (%) [2]: 23%
- Population Mitotic Cells (%) [2]: 80%
- Population Normal (%) [2]: 60%
- Population Pyknosed Nuclei (%) [2]: 9%
- Population Tubulin-Different-Phenotype (%) [2]: 3%
- Total Cell Count [2]: 89
- Population Apoptotic (%) [3]: 69%
- Population Fragmented Nuclei (%) [3]: 20%
- Population Healthy Nuclei (%) [3]: 61%
- Population Hoechst High Intensity Objects (%) [3]: 7%
- Population Membrane Permeable-Phenotype (%) [3]: 7%
- Population Mitochondria Different-Phenotype (%) [3]: 3%
- Population Mitotic Cells (%) [3]: 30%
- Population Normal (%) [3]: 92%
- Population Pyknosed Nuclei (%) [3]: 18%
- Population Tubulin-Different-Phenotype (%) [3]: 6%
- Total Cell Count [3]: 231
- Population Apoptotic (%) [4]: 60%
- Population Fragmented Nuclei (%) [4]: 50%
- Population Healthy Nuclei (%) [4]: 23%
- Population Hoechst High Intensity Objects (%) [4]: 39%
- Population Membrane Permeable-Phenotype (%) [4]: 0%
- Population Mitochondria Different-Phenotype (%) [4]: 44%
- Population Mitotic Cells (%) [4]: 40%
- Population Normal (%) [4]: 60%
- Population Pyknosed Nuclei (%) [4]: 26%
- Population Tubulin-Different-Phenotype (%) [4]: 33%
- Total Cell Count [4]: 63
- Population Apoptotic (%) [5]: 60%
- Population Fragmented Nuclei (%) [5]: 26%
- Population Healthy Nuclei (%) [5]: 59%
- Population Hoechst High Intensity Objects (%) [5]: 12%
- Population Membrane Permeable-Phenotype (%) [5]: 6%
- Population Mitochondria Different-Phenotype (%) [5]: 7%
- Population Mitotic Cells (%) [5]: 39%
- Population Normal (%) [5]: 87%
- Population Pyknosed Nuclei (%) [5]: 13%
- Population Tubulin-Different-Phenotype (%) [5]: 11%
- Total Cell Count [5]: 194
- Population Apoptotic (%) [6]: 50%
- Population Fragmented Nuclei (%) [6]: 46%
- Population Healthy Nuclei (%) [6]: 46%
- Population Hoechst High Intensity Objects (%) [6]: 26%
- Population Membrane Permeable-Phenotype (%) [6]: 12%
- Population Mitochondria Different-Phenotype (%) [6]: 16%
- Population Mitotic Cells (%) [6]: 50%
- Population Normal (%) [6]: 73%
- Population Pyknosed Nuclei (%) [6]: 6%
- Population Tubulin-Different-Phenotype (%) [6]: 12%
- Total Cell Count [6]: 90
- Population Apoptotic (%) [7]: 55%
- Population Fragmented Nuclei (%) [7]: 26%
- Population Healthy Nuclei (%) [7]: 53%
- Population Hoechst High Intensity Objects (%) [7]: 5%
- Population Membrane Permeable-Phenotype (%) [7]: 5%
- Population Mitochondria Different-Phenotype (%) [7]: 5%
- Population Mitotic Cells (%) [7]: 44%
- Population Normal (%) [7]: 94%
- Population Pyknosed Nuclei (%) [7]: 19%
- Population Tubulin-Different-Phenotype (%) [7]: 11%
- Total Cell Count [7]: 237
- Population Apoptotic (%) [8]: 40%
- Population Fragmented Nuclei (%) [8]: 50%
- Population Healthy Nuclei (%) [8]: 39%
- Population Hoechst High Intensity Objects (%) [8]: 31%
- Population Membrane Permeable-Phenotype (%) [8]: 21%
- Population Mitochondria Different-Phenotype (%) [8]: 31%
- Population Mitotic Cells (%) [8]: 60%
- Population Normal (%) [8]: 68%
- Population Pyknosed Nuclei (%) [8]: 10%
- Population Tubulin-Different-Phenotype (%) [8]: 57%
- Total Cell Count [8]: 70

SMILES: O=C1NC(=O)C(c2cnc3ccccn23)=C1c1cn2c3c(cc(F)cc13)CN(C(=O)N1CCCCC1)CC2 [LY-2090314]
- Population Apoptotic (%) [1]: 60%
- Population Fragmented Nuclei (%) [1]: 16%
- Population Healthy Nuclei (%) [1]: 32%
- Population Hoechst High Intensity Objects (%) [1]: 11%
- Population Membrane Permeable-Phenotype (%) [1]: 29%
- Population Mitochondria Different-Phenotype (%) [1]: 22%
- Population Mitotic Cells (%) [1]: 40%
- Population Normal (%) [1]: 88%
- Population Pyknosed Nuclei (%) [1]: 51%
- Population Tubulin-Different-Phenotype (%) [1]: 89%
- Total Cell Count [1]: 166
- Population Apoptotic (%) [2]: 80%
- Population Fragmented Nuclei (%) [2]: 3%
- Population Healthy Nuclei (%) [2]: 87%
- Population Hoechst High Intensity Objects (%) [2]: 12%
- Population Membrane Permeable-Phenotype (%) [2]: 6%
- Population Mitochondria Different-Phenotype (%) [2]: 16%
- Population Mitotic Cells (%) [2]: 20%
- Population Normal (%) [2]: 87%
- Population Pyknosed Nuclei (%) [2]: 9%
- Population Tubulin-Different-Phenotype (%) [2]: 22%
- Total Cell Count [2]: 85
- Population Apoptotic (%) [3]: 61%
- Population Fragmented Nuclei (%) [3]: 23%
- Population Healthy Nuclei (%) [3]: 31%
- Population Hoechst High Intensity Objects (%) [3]: 6%
- Population Membrane Permeable-Phenotype (%) [3]: 50%
- Population Mitochondria Different-Phenotype (%) [3]: 26%
- Population Mitotic Cells (%) [3]: 38%
- Population Normal (%) [3]: 93%
- Population Pyknosed Nuclei (%) [3]: 44%
- Population Tubulin-Different-Phenotype (%) [3]: 86%
- Total Cell Count [3]: 101
- Population Apoptotic (%) [4]: 100%
- Population Fragmented Nuclei (%) [4]: 9%
- Population Healthy Nuclei (%) [4]: 74%
- Population Hoechst High Intensity Objects (%) [4]: 10%
- Population Membrane Permeable-Phenotype (%) [4]: 40%
- Population Mitochondria Different-Phenotype (%) [4]: 96%
- Population Mitotic Cells (%) [4]: 0%
- Population Normal (%) [4]: 89%
- Population Pyknosed Nuclei (%) [4]: 16%
- Population Tubulin-Different-Phenotype (%) [4]: 96%
- Total Cell Count [4]: 63
- Population Apoptotic (%) [5]: 64%
- Population Fragmented Nuclei (%) [5]: 25%
- Population Healthy Nuclei (%) [5]: 36%
- Population Hoechst High Intensity Objects (%) [5]: 7%
- Population Membrane Permeable-Phenotype (%) [5]: 26%
- Population Mitochondria Different-Phenotype (%) [5]: 17%
- Population Mitotic Cells (%) [5]: 35%
- Population Normal (%) [5]: 92%
- Population Pyknosed Nuclei (%) [5]: 38%
- Population Tubulin-Different-Phenotype (%) [5]: 86%
- Total Cell Count [5]: 156
- Population Apoptotic (%) [6]: 80%
- Population Fragmented Nuclei (%) [6]: 4%
- Population Healthy Nuclei (%) [6]: 87%
- Population Hoechst High Intensity Objects (%) [6]: 13%
- Population Membrane Permeable-Phenotype (%) [6]: 7%
- Population Mitochondria Different-Phenotype (%) [6]: 22%
- Population Mitotic Cells (%) [6]: 20%
- Population Normal (%) [6]: 86%
- Population Pyknosed Nuclei (%) [6]: 8%
- Population Tubulin-Different-Phenotype (%) [6]: 18%
- Total Cell Count [6]: 82
- Population Apoptotic (%) [7]: 70%
- Population Fragmented Nuclei (%) [7]: 24%
- Population Healthy Nuclei (%) [7]: 34%
- Population Hoechst High Intensity Objects (%) [7]: 11%
- Population Membrane Permeable-Phenotype (%) [7]: 41%
- Population Mitochondria Different-Phenotype (%) [7]: 58%
- Population Mitotic Cells (%) [7]: 29%
- Population Normal (%) [7]: 88%
- Population Pyknosed Nuclei (%) [7]: 41%
- Population Tubulin-Different-Phenotype (%) [7]: 87%
- Total Cell Count [7]: 102
- Population Apoptotic (%) [8]: 81%
- Population Fragmented Nuclei (%) [8]: 11%
- Population Healthy Nuclei (%) [8]: 64%
- Population Hoechst High Intensity Objects (%) [8]: 4%
- Population Membrane Permeable-Phenotype (%) [8]: 37%
- Population Mitochondria Different-Phenotype (%) [8]: 96%
- Population Mitotic Cells (%) [8]: 18%
- Population Normal (%) [8]: 95%
- Population Pyknosed Nuclei (%) [8]: 24%
- Population Tubulin-Different-Phenotype (%) [8]: 96%
- Total Cell Count [8]: 72
- Population Apoptotic (%) [9]: 79%
- Population Fragmented Nuclei (%) [9]: 36%
- Population Healthy Nuclei (%) [9]: 22%
- Population Hoechst High Intensity Objects (%) [9]: 6%
- Population Membrane Permeable-Phenotype (%) [9]: 14%
- Population Mitochondria Different-Phenotype (%) [9]: 25%
- Population Mitotic Cells (%) [9]: 20%
- Population Normal (%) [9]: 93%
- Population Pyknosed Nuclei (%) [9]: 41%
- Population Tubulin-Different-Phenotype (%) [9]: 85%
- Total Cell Count [9]: 127
- Population Apoptotic (%) [10]: 75%
- Population Fragmented Nuclei (%) [10]: 55%
- Population Healthy Nuclei (%) [10]: 29%
- Population Hoechst High Intensity Objects (%) [10]: 8%
- Population Membrane Permeable-Phenotype (%) [10]: 26%
- Population Mitochondria Different-Phenotype (%) [10]: 26%
- Population Mitotic Cells (%) [10]: 25%
- Population Normal (%) [10]: 91%
- Population Pyknosed Nuclei (%) [10]: 15%
- Population Tubulin-Different-Phenotype (%) [10]: 69%
- Total Cell Count [10]: 86
- Population Apoptotic (%) [11]: 73%
- Population Fragmented Nuclei (%) [11]: 28%
- Population Healthy Nuclei (%) [11]: 25%
- Population Hoechst High Intensity Objects (%) [11]: 15%
- Population Membrane Permeable-Phenotype (%) [11]: 28%
- Population Mitochondria Different-Phenotype (%) [11]: 57%
- Population Mitotic Cells (%) [11]: 26%
- Population Normal (%) [11]: 84%
- Population Pyknosed Nuclei (%) [11]: 46%
- Population Tubulin-Different-Phenotype (%) [11]: 71%
- Total Cell Count [11]: 97
- Population Apoptotic (%) [12]: 93%
- Population Fragmented Nuclei (%) [12]: 10%
- Population Healthy Nuclei (%) [12]: 61%
- Population Hoechst High Intensity Objects (%) [12]: 16%
- Population Membrane Permeable-Phenotype (%) [12]: 5%
- Population Mitochondria Different-Phenotype (%) [12]: 85%
- Population Mitotic Cells (%) [12]: 6%
- Population Normal (%) [12]: 83%
- Population Pyknosed Nuclei (%) [12]: 27%
- Population Tubulin-Different-Phenotype (%) [12]: 85%
- Total Cell Count [12]: 66
